The full list was thinned out, with hits kept by preference.
INS promoter act = TRM-6 insulin promoter activation. activation, % at 2 µM. AID 1296. 130,000 compounds, 0.81% hits. TRM-6 cells (human fetal islet line), insulin promoter eGFP reporter, imaging; plate-scaled: unstimulated 0, stimulated control 100;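 active = activation at 2 µM above a set limit, confirmed on inspection of the cell images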;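 note: share of cells whose green reporter signal exceeds an intensity cutoff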
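Material: TRM-6 insulin promoter–eGFP reporter cells. Buffer or medium: Low-glucose (5.5 mM) medium with tamoxifen. Probe or stimulus: tamoxifen at 0.75 µM added at seeding for reporter induction. Times: tamoxifen pre-incubation 15 h overnight, then compound exposure 48 h at 37 °C. Detection: high-content imaging of fixed cells with Hoechst nuclear stain.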
Starred values were filed as active, the others as inactive; [ ] = dose if it differs, or a comment.

SMILES	INS promoter act
Cc1cccc(C(=O)NN2S(=O)(=O)c3ccccc3S2(=O)=O)c1	8.1
CN(C)c1ccc(/C=C/c2cc[n+](C)cc2)cc1	174.0*
COc1cc(/C=N/Nc2nc3ccccc3o2)cc(OC)c1O	114.3
CCN1/C(=C/C=C/C=C/c2sc3ccccc3[n+]2CC)Sc2ccccc21	354.5*
COc1ccc(NC(=O)CC(C)c2ccccc2)c([N+](=O)[O-])c1 (centres undefined)	442.9*
CC1CN(C(=O)C2(C)CC2(Cl)Cl)CC(C)O1 (centres undefined)	8.3
CSc1nc2ncc(C(=O)O)c(N)n2n1	-9.1
CCSc1nc2ccccc2c(=O)n1OCC(=O)OC	0.0
CC(/C=C/c1ccccc1)=N\NC(=O)c1ccc(Br)cc1	388.9*
O=C(Nc1cccnc1)C1CCCN1S(=O)(=O)c1ccc(Cl)c(Cl)c1 (centres undefined)	481.3*
Cc1cc(C)c(S(=O)(=O)N(C)CC(=O)NC2CCCC2)c(C)c1	-7.0
Cc1ccc(NC(=O)COC(=O)C2CSC3(C)CCC(=O)N23)cc1S(=O)(=O)N1CCOCC1 (centres undefined)	7.1
Cc1ccccc1NC(=O)c1c(Cl)nc(C)c(Cl)c1C	156.3
COc1ccc(OCCN2C(=O)c3ccccc3C2=O)cc1	107.7
CCN(CC)C(=O)N1CCc2ccccc2C1CN1C(=O)c2ccccc2C1=O (centres undefined)	9.5
CC1CCc2sc(C(=O)N=Nc3c(O)[nH]c4ccccc34)cc2C1 (centres undefined)	7.9
Oc1cccc(C(O)CNCc2ccc(OCc3ccc(Cl)cc3Cl)cc2)c1 (centres undefined)	0.0
Cc1nc2nc(COc3ccccc3)nn2c(C)c1Cl	456.3*
Cc1cc(C)c2nc(N3CCC(C(=O)NCCCN4CCCCC4)CC3)sc2c1	513.3*
Cc1cc(C)c(NC(=O)Cc2ccc(-n3cccc3)cc2)c(C)c1	3.3
CC(Sc1nc(NCc2ccccc2)nc(N2CCOCC2)n1)C(=O)Nc1ccccc1 (centres undefined)	7.7
O=C(COc1cccc2ccccc12)NCc1cccnc1	0.0
CCOc1ccc(NC(=S)N2CCC(C(N)=O)CC2)cc1	-6.7
Cc1ccc(N(CC(=O)NCCSc2ccccn2)S(=O)(=O)c2ccc(F)cc2)cc1	171.4
Cc1ccc(-n2ncc3c(SCc4ccccc4)ncnc32)cc1	8.8
SMILES	INS promoter act
O=[N+]([O-])c1ccc(-n2cccc2/C=N/Nc2nc(N3CCCCC3)nc(N3CCCCC3)n2)cc1	0.0
COc1ccc(CNc2nc3nc(C)c(Cl)c(C)n3n2)cc1OC	2.6
COc1ccc(C)cc1N(CC(=O)N/N=C/c1ccc2c(c1)OCO2)S(C)(=O)=O	6.7
COc1ccc(OC(C)C(=O)Nc2cccc(OC)c2)cc1 (centres undefined)	-7.9
CC(C)(C)C1CCc2c(C(=O)NNC(=O)CCC(=O)O)csc2C1 (centres undefined)	-7.1
Cc1cc(C)n(-c2nc3ccccc3nc2N2CCN(C(=O)c3ccc(Cl)cc3)CC2)n1	-5.1
COc1ccccc1NS(=O)(=O)c1ccc(N/N=C(\C)C(C)C)c([N+](=O)[O-])c1	-8.8
CCOC(=O)CSc1nc2c(sc3ccc([N+](=O)[O-])cc32)c(=O)n1Cc1ccco1	-9.1
COCCCN1CN(Cc2ccccc2)CNC1=S	-1.6
Cc1cccc(C)c1NC(=O)C1(NC(=O)C2CCCN2C(=O)OC(C)(C)C)CCCCC1 (centres undefined)	171.4*
O=C(CCCN1C(=O)c2ccccc2C1=O)NCc1ccco1	238.9
O=C(CN1CCOCC1)N1CCN(S(=O)(=O)c2ccccc2)C1c1ccccc1 (centres undefined)	-3.1
COc1cc(-c2nc(Cc3c(F)cccc3Cl)no2)cc(OC)c1OC	-70.0
Cc1cccc(OCC(=O)N/N=C/CC(C)c2ccccc2)c1C (centres undefined)	0.0
O=C(Nc1cccc2oc(=O)ccc12)c1ccc([N+](=O)[O-])cc1[N+](=O)[O-]	0.0
C=CCc1cc(/C=N/NC(=O)CSc2nnc(CCCc3ccc(OC)cc3)o2)cc(OC)c1O	4.3
Oc1ccc(CN2CCCCC2)c2cccnc12	388.9
Cc1cc(C(=O)CSc2nnnn2C)c(C)n1CCc1ccc(F)cc1	125.8*
CCn1cc(C(=O)OCC(=O)Nc2c(C)cccc2C)c(=O)c2ccc(C)nc21	5.6
C=C(C)CC(NCCc1ccccc1)c1ccco1 (centres undefined)	669.2*[fluoresces]
Cc1ccc(C(C(=O)Nc2ccc3c(c2)OCO3)N(C)C(=O)Cc2c[nH]c3ccccc23)cc1 (centres undefined)	-6.7
O=C(c1ccc(-c2ccccc2)cc1)N1CCCC1	9.7
O=C(CCCN1C(=O)c2ccccc2C1=O)NCCN1C(=O)S/C(=C\c2cccs2)C1=O	2.7
CCc1ccc(-c2cc(C(F)(F)F)n3nc(C(=O)Nc4cnn(Cc5ccc(C)cc5)c4)cc3n2)s1	2.7
COc1ccc2ccccc2c1C(=O)/C=C\c1ccoc1	-78.6
COc1ccccc1/C=C1\S/C(=N/NC(=O)c2cccc(Br)c2)NC1=O	-7.7
